Data reported in ChEMBL document CHEMBL3124880, “4-(3-Chloro-5-(trifluoromethyl)pyridin-2-yl)-N-(4-methoxypyridin-2-yl)piperazine-1-carbothioamide (ML267), a potent inhibitor of bacterial phosphopantetheinyl transferase that attenuates secondary metabolism and thwarts bacterial growth” (J Med Chem, 2014).
Calls of active or inactive are those of the source. The calls are words filed in the database; no cut-off is given here.

Columns and labels:
[1] = Inhibition of Bacillus subtilis Sfp-PPTase using rhodamine-CoA/BHQ-2-YbbR as substrate preincubated for 15 mins followed by substrate addition by HTS assay
Bacillus subtilis [2] = test: Antibacterial activity against Bacillus subtilis 168 assessed as disruption of cell membrane integrity at 10 times MIC after 15 mins by Syto9/propidium iodide staining-based BacLight LIVE/DEAD microscopic analysis; type: functional, organism-based; details: subsp. subtilis str. 168
Bacillus subtilis [3] = test: Antibacterial activity against Bacillus subtilis 168 assessed as growth inhibition after 16 to 20 hrs by resazurin dye-based assay; type: functional; details: subsp. subtilis str. 168
In short: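 Broth microdilution. Test article from 1 μL DMSO in 50 μL cation-adjusted Mueller Hinton II (bacteria) or RPMI 1640 (fungi), plus ~1×10^3 cfu inoculum in the same medium. Incubated 16–20 h at 30–37 °C (48 h for fungi). MIC scored visually as the first well without growth; resazurin added for imaging.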

Bacillus subtilis [4] = test: Antibacterial activity against Bacillus subtilis HM489 assessed as cellular ATP content after 5 hrs by BacTiter-Glo assay; type: functional, organism-based; details: HM489, 5 h
[5] = Inhibition of Bacillus subtilis AcpS-PPTase using rhodamine-CoA/BHQ-2-YbbR as substrate preincubated for 15 mins followed by substrate addition by HTS assay
In short: (§1)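 AcpS-PPTase at 100 nM final in 50 mM HEPES-Na pH 7.6, 10 mM MgCl2, 0.01% Nonidet P-40, 0.01% BSA; compound preincubated 15 min at room temperature, then rhodamine-CoA (5 μM final) and BHQ-2-YbbR (12.5 μM final) added. Fluorescence read (525 ex/598 em) at start and after 60 min; difference gives rate.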

HepG2 = test: Cytotoxicity against human HepG2 cells assessed as cellular ATP content after 48 hrs by CellTiter-Glo assay; type: cell-based; details: HepG2, 48 h
In short: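 HepG2 cells exposed to compound; viability read as cellular ATP by luciferase-coupled CellTiter-Glo.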

[6] = target: T1, L-aminoadipate-semialdehyde dehydrogenase-phosphopantetheinyl transferase (Homo sapiens) (UniProt Q9NRN7); test: Inhibition of human PPTase up to 125 uM by gel-based fluorescence assay
T1 sequence (whole entry): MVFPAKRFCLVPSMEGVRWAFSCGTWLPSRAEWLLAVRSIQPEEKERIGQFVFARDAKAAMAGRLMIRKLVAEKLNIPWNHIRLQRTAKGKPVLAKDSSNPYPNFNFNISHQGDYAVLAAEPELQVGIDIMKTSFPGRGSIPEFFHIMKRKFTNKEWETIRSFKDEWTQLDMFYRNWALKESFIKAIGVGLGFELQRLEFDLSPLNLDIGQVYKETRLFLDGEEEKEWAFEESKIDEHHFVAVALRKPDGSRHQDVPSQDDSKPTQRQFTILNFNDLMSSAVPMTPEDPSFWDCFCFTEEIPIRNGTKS

[7] = Inhibition of AcpS-PPTase (unknown origin); in short: as §1
Bacillus subtilis [8] = test: Inhibition of Bacillus subtilis Sfp-PPTase
In short: (§2)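 qHTS fluorescence assay in 50 mM HEPES-Na pH 7.6, 10 mM MgCl2, 0.01% NP-40, 0.01% BSA. Final enzyme 15 nM Sfp or 100 nM AcpS. Enzyme preincubated with compound 15 min at room temperature, then rhodamine-CoA 5 μM and BHQ-2-YbbR 12.5 μM (final) added. Fluorescence (525 ex/598 em) read at start and after 30 min (Sfp) or 60 min (AcpS); the difference gives the rate. Eight concentrations from 3.6 nM to 114 μM, run in triplicate.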

[9] = Non-competitive inhibition of Bacillus subtilis Sfp-PPTase using CoA/ActACP as substrate preincubated for 10 mins followed by substrate addition measured after 30 mins by HPLC analysis
Bacillus subtilis [10] = test: Inhibition of Bacillus subtilis AcpS-PPTase; in short: as §2
Bacillus subtilis [11] = test: Inhibition of Bacillus subtilis Sfp-PPTase using CoA/apo-ACP as substrate preincubated for 10 mins followed by substrate addition measured after 30 mins by PAGE analysis
In short: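 Compound in DMSO added to Sfp at 26.6 nM (in a 1.33× enzyme solution) in HEPES-Na pH 7.6 with MgCl2, NP-40 and BSA, and held 10 min. Reaction started with rhodamine-CoA and apo-actinorhodin-ACP, each 50 μM in a 4× substrate solution. After 30 min at room temperature, quenched with urea/EDTA and resolved by native 20% PAGE.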

Bacillus subtilis [12] = test: Reversible inhibition of Bacillus subtilis Sfp-PPTase using rhodamine-CoA/FITC-YbbR as substrate assessed as residual enzyme activity at IC90 preincubated for 30 mins followed by 100 fold dilution and addition of substrate by fluorescence assay
Liver microsome = test: Drug metabolism in human liver microsomes assessed as GSH adduct formation at 50 uM after 60 mins by LC-MS/MS analysis in presence of NADPH; type: ADME; details: 1 h
Staphylococcus aureus = test: Antibacterial activity against Staphylococcus aureus BK2395 in Swiss Webster mouse septicemia model assessed as increase in survival at 50 mg/kg, ip administered 4 to 48 hrs measured 3 times daily for 14 days; type: functional, organism-based; set-up: dose 50 mg/kg

| Compound | IC50 [1] [µM] | further results |
| --- | --- | --- |
| Cc1ccnc(NC(=S)Nc2cccc(C(F)(F)F)c2)c1 | 22.9 |  |
| Cc1ccnc(NC(=S)N2CCN(c3cccc(C(F)(F)F)c3)C2)c1 | 0.81 |  |
| Cc1cc(C)nc(N/C(=N/C#N)N2CCN(c3cccc(C(F)(F)F)c3)CC2)c1 | ≥ 114 |  |
| Cc1cc(C)nc(Nc2nnc(N3CCN(c4cccc(C(F)(F)F)c4)CC3)s2)c1 | ≥ 114 |  |
| Cc1cc(C)nc(NC(=S)N2CCN(c3cc(Cl)cc(Cl)c3)CC2)c1 | 0.85 |  |
| Cc1ccnc(NC(=S)NC2CCN(c3cccc(C(F)(F)F)c3)CC2)c1 | ≥ 114 |  |
| Cc1cc(C)nc(NC(=S)N2CCN(c3ccc(Cl)cc3Cl)CC2)c1 | 1 |  |
| Cc1cc(C)nc(NC(=C(C#N)C#N)N2CCN(c3cccc(C(F)(F)F)c3)CC2)c1 | ≥ 114 |  |
| Cc1cc(C)nc(NC(=S)N2CCN(S(=O)(=O)c3cccc(C(F)(F)F)c3)CC2)c1 | 0.81 |  |
| Cc1cc(C)nc(NC(=S)N2CCNCC2)c1 | 14.5 |  |
| Cc1cc(C)nc(NC(=S)N2CCN(c3cccc(S(C)(=O)=O)c3)CC2)c1 | 2.9 |  |
| Cc1ccnc(NC(=S)NCCN(C)c2cccc(C(F)(F)F)c2)c1 | ≥ 114 |  |
| Cc1cc(C)nc(NC(=S)N2CCN(c3cccc(C(F)(F)F)c3)CC2)c1 | 0.51 |  |
| Cc1cc(C)nc(NC(=S)N2CCN(c3cc(F)cc(F)c3)CC2)c1 | 1.3 |  |
| Cc1cc(C)nc(NC(=S)N2CCN(c3cc(C(F)(F)F)cc(C(F)(F)F)c3)CC2)c1 | 0.51 |  |
| Cc1ccnc(NC(=S)N2CC3CN(c4cccc(C(F)(F)F)c4)CC3C2)c1 (configuration not stated) | 0.73 |  |
| O=C(N[C@H](CO)[C@H](O)c1ccc([N+](=O)[O-])cc1)C(Cl)Cl |  | Activity (Bacillus subtilis [2]): inactive; growth inhibition (GI) (Bacillus subtilis [3]): Active |
| Cc1cc(C)nc(NC(=S)N2CCN(c3cc(Cl)c(Cl)c(Cl)c3)CC2)c1 | 0.29 |  |
| Cc1ccnc(NC(=S)N2CCN(C)CC2)c1 | 6.5 |  |
| Cc1cc(C)nc(NC(=S)N2CCN(c3ncc(C(F)(F)F)cc3Cl)CC2)c1 | 0.86 | IC50 (Bacillus subtilis [4]): 36.2 µM; IC50 [5]: 18.6 µM; IC50 (HepG2): 30 µM |

| Compound | IC50 [1] [µM] | further results |
| --- | --- | --- |
| Cc1ccnc(C(=S)N2CCN(c3cccc(C(F)(F)F)c3)CC2)c1 | ≥ 114 |  |
| Cc1ccnc(NC(=S)N2CCN(c3ccccc3C(F)(F)F)CC2)c1 | 0.61 | IC50 (Bacillus subtilis [4]): 9.4 µM; IC50 [5]: 10.2 µM; IC50 (HepG2): ≥ 114 µM |
| COc1cccc(NC(=S)N2CCN(c3cccc(C(F)(F)F)c3)CC2)n1 | 1.5 |  |
| FC(F)(F)c1cccc(N2CCN(C(=S)Nc3cc(C(F)(F)F)ccn3)CC2)c1 | ≥ 114 |  |
| Cc1cc(C)nc(NC(=S)N2CCN(Cc3cccc(C(F)(F)F)c3)CC2)c1 | 11.5 |  |
| Cc1ccnc(NC(=S)N2CCN(c3cccc(C(F)(F)F)c3)C[C@@H]2C)c1 | 11.5 |  |
| Cc1cc(C)cc(N2CCN(C(=S)Nc3cc(C)cc(C)n3)CC2)c1 | 1.6 |  |
| C/N=c1\nc(-c2ccccc2)n(-c2ccccc2)s1 |  | inhibition [6]: Active |
| FC(F)(F)c1cccc(N2CCN(C(=S)Nc3ccc4cccnc4n3)CC2)c1 | 1 |  |
| Cc1cc(C)nc(NC(=S)N2CCN(c3cc(C#N)cc(C#N)c3)CC2)c1 | 0.65 |  |
| Cc1ccnc(NC(=S)NCCNc2cccc(C(F)(F)F)c2)c1 | ≥ 114 |  |
| Cc1cc(C)nc(NC(=S)N2CCN(c3ccc(Cl)c(Cl)c3Cl)CC2)c1 | 0.73 |  |
| COc1ccnc(NC(=S)N2CCN(c3cccc(C(F)(F)F)c3)CC2)c1 | 1.2 |  |
| Cc1cc(C)nc(NC(=S)N2CCN(c3nnc(C(F)(F)F)s3)CC2)c1 | 1.6 |  |
| FC(F)(F)c1cccc(N2CCN(C(=S)Nc3ccncc3)CC2)c1 | ≥ 114 |  |
| Cc1cccc(NC(=S)N2CCN(c3cccc(C(F)(F)F)c3)CC2)c1 | ≥ 114 |  |
| COc1cc(OC)cc(N2CCN(C(=S)Nc3cc(C)cc(C)n3)CC2)c1 | 2 |  |
| Cc1ccnc(NC(=S)N2CCC(Nc3cccc(C(F)(F)F)c3)CC2)c1 | 0.81 | IC50 (Bacillus subtilis [4]): 13.2 µM; IC50 [5]: 12.9 µM; IC50 (HepG2): ≥ 114 µM |
| Cetyltrimethylammonium bromide |  | Activity (Bacillus subtilis [2]): Active; growth inhibition (GI) (Bacillus subtilis [3]): Active |
| Cc1cc(C)nc(NC(=S)N2CCN(c3cccc(C#N)c3)CC2)c1 | 1.6 |  |

| Compound | IC50 [1] [µM] | further results |
| --- | --- | --- |
| Cc1ccnc(NC(=S)NC2CN(c3cccc(C(F)(F)F)c3)C2)c1 | ≥ 114 |  |
| FC(F)(F)c1cccc(N2CCN(C(=S)Nc3ccccn3)CC2)c1 | 0.91 |  |
| Cc1ccnc(NC(=O)N2CCN(c3cccc(C(F)(F)F)c3)CC2)c1 | ≥ 114 | IC50 (Bacillus subtilis [4]): ≥ 114 µM; IC50 [5]: ≥ 114 µM; IC50 (HepG2): 7 µM |
| Cc1ccnc(NC(=S)N2CCN(c3cccc(N(C)C)c3)CC2)c1 | 5.8 |  |
| Cc1ccnc(NC(=S)N2CCN(c3ccc(C(F)(F)F)cc3)CC2)c1 | 1 |  |
| Cc1ccnc(N(C)C(=S)N2CCN(c3cccc(C(F)(F)F)c3)CC2)c1 | ≥ 114 |  |
| CSC(Cc1ccc(Cl)cc1)C(=O)Nc1ccc(Cl)cc1C(=O)O (configuration not stated) |  | IC50 [7]: 1.4 µM |
| FC(F)(F)c1cccc(N2CCN(C(=S)Nc3ccc4ccccc4n3)CC2)c1 | 1.5 |  |
| COC(=O)c1ccnc(NC(=S)N2CCN(c3cccc(C(F)(F)F)c3)CC2)c1 | 11.5 |  |
| Cc1cc(C)nc(NC(=S)N2CCN(c3cccc(Cl)c3Cl)CC2)c1 | 1.6 |  |
| Cc1cc(C)nc(NC(=S)N2CCN(c3ccc(C(F)(F)F)cn3)CC2)c1 |  | IC50 (Bacillus subtilis [4]): 13.2 µM; IC50 [5]: 16.2 µM; IC50 (HepG2): 15.8 µM |
| Nc1ncnc2c1ncn2[C@@H]1O[C@H](COP(=O)(O)O)[C@@H](OP(=O)(O)O)[C@H]1O |  | inhibition [6]: Active |
| Cc1ccnc(NC(=S)N2CCN(c3cccc(C(F)(F)F)c3)CC2)c1 | 0.78 | IC50 (Bacillus subtilis [4]): 9.8 µM; inhibition (Bacillus subtilis [8]): Active; IC50 [9]: 0.3 µM; IC50 [5]: 4.6 µM; inhibition (Bacillus subtilis [10]): Active; inhibition (Bacillus subtilis [11]): Dose-dependent effect; IC50 (HepG2): 14 µM; inhibition (Bacillus subtilis [12]): Active |
| Cc1cc(C)nc(NC(=S)N2CCN(c3ccc(Cl)c(Cl)c3)CC2)c1 | 0.91 |  |
| Cc1ccnc(NC(=S)N2CCCN(c3cccc(C(F)(F)F)c3)CC2)c1 | 1.6 |  |
| Cc1ccnc(NC(=N)N2CCN(c3cccc(C(F)(F)F)c3)CC2)c1 | ≥ 114 |  |
| Cc1cc(C)nc(NC(=S)N2CCN(c3ccc(Cl)cc3C(F)(F)F)CC2)c1 | 0.58 | IC50 (Bacillus subtilis [4]): 18.6 µM; Drug metabolism (Liver microsome): Not Active; IC50 [5]: 10.2 µM; IC50 (HepG2): ≥ 114 µM |
| Cc1ccnc(CC(=S)N2CCN(c3cccc(C(F)(F)F)c3)CC2)c1 | 5.76 |  |
| CN[C@H](CC(C)C)C(=O)N[C@H]1C(=O)N[C@@H](CC(N)=O)C(=O)N[C@H]2C(=O)N[C@H]3C(=O)N[C@H](C(=O)N[C@H](C(=O)O)c4cc(O)cc(O)c4-c4cc3ccc4O)[C@H](O)c3ccc(c(Cl)c3)Oc3cc2cc(c3O[C@@H]2O[C@H](CO)[C@@H](O)[C@H](O)[C@H]2O[C@H]2C[C@](C)(N)[C@H](O)[C@H](C)O2)Oc2ccc(cc2Cl)[C@H]1O |  | Activity (Staphylococcus aureus): Active |
